Experimental findings from ChEMBL document CHEMBL1165934, “Synthesis and in vitro toxicity of 4-MTA, its characteristic clandestine synthesis byproducts and related sulfur substituted alpha-alkylthioamphetamines” (Bioorg Med Chem, 2010) are described below.

pEC50, pIC50: −log10 of the molar value.

For data set [1], the system named is HEK293. The data set can be described thus: Cytotoxicity against human HEK293 cells assessed as cell viability after 48 hrs by neutral red assay. As to conditions: HEK293, 48 h. Type of data set: cell-based. In a few lines:
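HEK293 cells grown in DMEM with 10% FBS and 2 mM L-glutamine. Seeded at 5x10^4 cells/well and grown to sub-confluence (24-36 h), then exposed 48 h. Neutral red dye was added for 3 ± 1 h, then solubilised in 50% ethanol-1% acetic acid. A540 read with A690 background. Viability was taken as % of vehicle. pEC50 came from a sigmoidal fit (Hill slope 1) over 4 concentrations, triplicate, two independent days.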

In data set [2] the test system is HEK293. The data set can be described thus: Cytotoxicity against human HEK293 cells over expressing human SERT assessed as cell viability after 48 hrs by neutral red assay. The data set is classed as cell-based. The conditions noted are these: HEK293, 48 h. Put shortly:
(§1)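 Stably transfected HEK293 lines, passage ≤30, kept in DMEM with 10% FBS, 2 mM L-glutamine and Geneticin. Cells seeded at 5x10^4/well and grown to sub-confluence (24-36h), then exposed 48h. Neutral red uptake for 3 ± 1 h, then ethanol/acetic acid solubilisation, A540 minus 690 nm. Viability taken relative to vehicle. Range 1 µM-1 mM, 4 concentrations in triplicate on two independent days. pEC50 from sigmoidal fit (Hill slope 1).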

Data set [3] deals with HEK293. The data set can be described thus: Cytotoxicity against human HEK293 cells over expressing human NET assessed as cell viability after 48 hrs by neutral red assay. Type of data set: cell-based. As to conditions: HEK293, 48 h. Put shortly: as §1
The subject of data set [4] is HEK293. In words: Cytotoxicity against human HEK293 cells over expressing human DAT assessed as cell viability after 48 hrs by neutral red assay. The data set is classed as cell-based. As to conditions: HEK293, 48 h. Put shortly:
as §1

Data set [5] deals with PC-12. In words: Cytotoxicity against rat PC12 cells assessed as cell viability after 48 hrs by neutral red assay. Type of data set: cell-based. As to conditions: PC-12, 48 h. Put shortly: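 PC-12 (rat pheochromocytoma) cells on collagen were differentiated 7 days with 100 ng/ml NGF in low-serum DMEM/F12. Seeded at 5x10^4/well, then exposed 48h. Neutral red uptake for 3 ± 1 h, solubilised, A540 (690 nm background). Viability taken against vehicle. Tested 1 µM-1 mM, 4 concentrations in triplicate on two independent days. pEC50 by sigmoidal non-linear regression (Hill slope 1).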

A further data set concerns SH-SY5Y. The data set can be described thus: Cytotoxicity against human SH-SY5Y cells assessed as cell viability after 48 hrs by neutral red assay. Type of data set: cell-based. In a few lines:
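SH-SY5Y grown in DMEM/F12 (1:1) with 10% FBS, 1 mM pyruvate, 2 mM glutamine and 0.1 mM non-essential amino acids, at 37 °C. Seeded 5x10^4 cells/well, treated 48 h, then neutral red uptake for 3 ± 1 h. Absorbance read at 540 nm (690 nm background). Viability was expressed as % of vehicle-treated cells. pEC50 came from a nonlinear sigmoidal fit (Hill slope 1), with 4 concentrations in triplicate on two separate days.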

Data set [6] relates to PC-12. In words: Cytotoxicity against rat PC12 cells assessed as cell viability at 1 mM after 48 hrs by neutral red assay. Type of data set: cell-based. The conditions noted are these: pc-12, 48 h, 1000 µM. In a few lines: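 Undifferentiated PC-12 cells (rat pheochromocytoma) were seeded at 5x10^4 on collagen and differentiated for seven days with 100 ng/ml NGF in low-serum DMEM/F12. They were then exposed for 48 h to single concentrations. Neutral red staining lasted 3 ± 1 h, with absorbance at 540 nm (690 nm background). Viability was taken as % of vehicle, and each concentration was compared with untreated cells by one-way ANOVA.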

Data set [7] in a line: Selectivity ratio of IC50 for SERT to IC50 for DAT.
A short description of data set [8]: Selectivity ratio of IC50 for SERT to IC50 for NET.
In data set [9] the target is Sodium-dependent serotonin transporter (Homo sapiens, UniProt P31645). The data set can be described thus: Binding affinity to human SERT.
Sequence of Sodium-dependent serotonin transporter (P31645 whole entry): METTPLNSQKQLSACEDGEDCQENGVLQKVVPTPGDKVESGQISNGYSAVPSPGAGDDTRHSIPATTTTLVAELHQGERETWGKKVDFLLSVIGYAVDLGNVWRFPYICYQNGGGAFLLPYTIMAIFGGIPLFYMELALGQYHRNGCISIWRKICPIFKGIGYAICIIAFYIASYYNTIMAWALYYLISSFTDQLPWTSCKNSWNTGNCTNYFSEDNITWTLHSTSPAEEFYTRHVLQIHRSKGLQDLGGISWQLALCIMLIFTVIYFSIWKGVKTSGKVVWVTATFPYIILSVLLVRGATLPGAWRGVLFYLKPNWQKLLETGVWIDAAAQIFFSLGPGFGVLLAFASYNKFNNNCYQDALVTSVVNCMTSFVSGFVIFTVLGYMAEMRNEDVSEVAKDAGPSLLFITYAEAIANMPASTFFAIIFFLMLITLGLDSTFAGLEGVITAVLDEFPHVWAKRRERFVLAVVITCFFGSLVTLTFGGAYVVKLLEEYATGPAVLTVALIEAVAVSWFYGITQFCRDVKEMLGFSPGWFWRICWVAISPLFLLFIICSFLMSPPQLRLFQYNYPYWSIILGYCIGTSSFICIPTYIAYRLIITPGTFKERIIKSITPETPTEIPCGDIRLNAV

With `CSc1ccc(CC(C)NC(C)Cc2ccc(SC)cc2)cc1` (configuration not stated), the pEC50 (as a rule, −log10 of the EC50, conventionally taken in molar units) was 4.79 with HEK293 [1]; 4.59 in the data set on HEK293 [2]; 4.60 in the data set on HEK293 [3]; 4.58 in the data set with HEK293 [4]; 4.56 in the data set on PC-12 [5]; 4.65 with SH-SY5Y.
Regarding `CSc1ccc(CC(Cc2ccc(SC)cc2)NC=O)cc1`, the negative-log EC50 (pEC50) was 4.30 in the data set with HEK293 [2]; 3.34 in the data set on HEK293 [3]; 4.06 with HEK293 [4]; 4.42 in the data set on PC-12 [5]; 4.49 with SH-SY5Y.
As for `CNC(C)Cc1ccc2c(c1)OCO2` (configuration not stated) [MIDOMAFETAMINE], the negative-log EC50 (pEC50) in the data set with HEK293 [2] is 3.31; with HEK293 [3], 2.81; with HEK293 [4], 2.71.
As for `CSc1ccc(C/C(C)=N/O)cc1`, the pEC50 was 2.52 in the data set with HEK293 [1]; 3.67 in the data set with HEK293 [2]; 2.76 with HEK293 [3]; 4.17 in the data set on HEK293 [4]; 3.11 in the data set on PC-12 [5]; 3.47 with SH-SY5Y. Moreover, in the data set on PC-12 [6], the Activity result is reported as “Toxic”.
Turning to `CSc1ccc(CC(C)N)cc1` (configuration not stated) [4-METHYLTHIOAMPHETAMINE], the Ratio IC50 worked out at 3070 in data set [7] and 2370 in data set [8]. Also, the pEC50 in the data set with HEK293 [2] was 4.65; with HEK293 [3] it was 4.65; in the data set with HEK293 [4] it was 4.38; in the data set on PC-12 [5] it was 3.53; in the data set with SH-SY5Y it was 3.29.
Take `CC(N)Cc1ccc2c(c1)OCO2` (configuration not stated) [TENAMFETAMINE]: the pIC50 (usually the IC50 on a negative log10 scale, so that one unit is a factor of ten) in [9] was 6.32. The pEC50 in the data set on HEK293 [2] is 3.16; in the data set on HEK293 [3], 3.23; in the data set on HEK293 [4], 2.23.
Turning to `CCC(Cc1ccc(SC)cc1)NC=O` (configuration not stated), the pEC50 with HEK293 [1] is 4.21; in the data set on HEK293 [2], 4.19; in the data set on HEK293 [3], 4.10; in the data set on HEK293 [4], 2.95; with PC-12 [5], 3.13; in the data set on SH-SY5Y, under 2.00. Besides, the Activity entry in the data set on PC-12 [6] was “Toxic”.
With `CSc1ccc(Cc2ccncn2)cc1`, the negative logarithm of the EC50 (pEC50) in the data set with HEK293 [1] was 5.03; in the data set with HEK293 [2] it was 4.78; in the data set with HEK293 [3], 4.20; with HEK293 [4] it was 4.93; in the data set on PC-12 [5] it was 4.17; with SH-SY5Y, 2.53.
For `CSc1ccc(CC(C)NC=O)cc1` (configuration not stated), the pEC50 was 2.54 in the data set on HEK293 [1]; 2.87 in the data set on HEK293 [2]; 3.43 with HEK293 [3]; 2.64 in the data set with HEK293 [4]; under 2.00 with PC-12 [5]; under 2.00 in the data set on SH-SY5Y. In the data set with PC-12 [6], the Activity entry was “Non-toxic”.
With `CCc1nc(Cc2ccc(SC)cc2)c(C)cc1-c1ccc(SC)cc1`, the negative logarithm of the EC50 (pEC50) in the data set on HEK293 [1] was 4.73; in the data set on HEK293 [2], 4.46; in the data set with HEK293 [3] it was 4.53; in the data set on HEK293 [4], 4.57; with PC-12 [5] it was 4.53; in the data set with SH-SY5Y, 3.75.
With `CSc1ccc(CC(N)Cc2ccc(SC)cc2)cc1`, the pEC50 in the data set with HEK293 [1] is 4.65; in the data set with HEK293 [2], 4.61; in the data set with HEK293 [3] it was 3.90; with HEK293 [4], 4.60; in the data set with PC-12 [5] it was 3.20; in the data set with SH-SY5Y it was 4.73. The Activity entry in the data set with PC-12 [6] is given as “Toxic”.
Take `CSc1ccc(CC(Cc2ccc(SC)cc2)NC(C)=O)cc1`: the pEC50 in the data set with HEK293 [1] is 4.30; in the data set on HEK293 [2], 4.41; with HEK293 [3] it was 4.59; in the data set on HEK293 [4], 4.08; with PC-12 [5], 2.38; in the data set with SH-SY5Y, 3.22. Further, in the data set on PC-12 [6], the Activity result was “Non-toxic”.
Consider `CCC(Cc1ccc(SC)cc1)NC` (configuration not stated), for which the pEC50 with HEK293 [2] was 4.26; in the data set with HEK293 [3] it was 4.18; in the data set with HEK293 [4], 3.38.
`CCNC(Cc1ccc(SC)cc1)Cc1ccc(SC)cc1`: the pEC50 with HEK293 [1] is 4.77; in the data set with HEK293 [2], 4.59; with HEK293 [3], 3.58; with HEK293 [4], 4.57; with PC-12 [5], 3.64; in the data set with SH-SY5Y, 4.86. Moreover, in the data set with PC-12 [6], the Activity result is reported as “Toxic”.
